The record followed here is ChEMBL document CHEMBL1154304, “Triterpenoids and flavonoids from celery (Apium graveolens)” (J Nat Prod, 2009).

Some results are limits rather than exact numbers.

In the assay the test system is RAW264.7. Nature of the assay: Antiinflammatory activity against mouse RAW264.7 cells assessed as inhibition of LPS-induced nitrite accumulation after 24 hrs by Griess reagent method. As to conditions: RAW264.7, 24 h. It counts as functional, cell-based. The procedure, abridged: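 RAW 264.7 mouse macrophages in RPMI 1640 with 10% heat-inactivated FBS, penicillin/streptomycin, seeded at 1×10^5 cells/well, adhered 2 h at 37 °C, 5% CO₂. LPS 1 μg/mL for 24 h with or without compounds in DMSO (0.2% v/v final). Nitrite in supernatant read with Griess reagent against sodium nitrite standards (0–100 μM). Inhibition is relative to LPS-only and untreated wells. MTT viability check run in parallel. Triplicate, mean ± SD of three experiments.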

As a reminder, the IC50 is the concentration needed to halve the response being measured. For `O=c1cc(-c2ccc(O)cc2)oc2cc(O[C@@H]3O[C@H](CO)[C@@H](O)[C@H](O)[C@H]3O)cc(O)c12` [APIGETRIN], the IC50 is greater than 20 µM.
For `O=c1c(O)c(-c2ccc(O)c(O)c2)oc2cc(O)cc(O)c12` [QUERCETIN] the value was 11.4 µM.
For `O=c1cc(-c2ccc(O)c(O)c2)oc2cc(O)cc(O)c12` [LUTEOLIN], the IC50 came out at 7.5 µM.
Regarding `O=c1cc(-c2ccc(O)cc2)oc2cc(O[C@@H]3O[C@H](CO)[C@@H](O)[C@H](O)[C@H]3O[C@@H]3OC[C@](O)(CO)[C@H]3O)cc(O)c12` [APIIN], the IC50 was greater than 20 µM.
For `O=c1cc(-c2ccc(O)cc2)oc2cc(O)cc(O)c12` [APIGENIN], the IC50 came to 6.7 µM.
As for `O=c1cc(-c2ccc(O)c(O)c2)oc2cc(O[C@@H]3O[C@H](CO)[C@@H](O)[C@H](O)[C@H]3O)cc(O)c12` [GALUTEOLIN], the IC50 is greater than 20 µM.
The value for `C[C@H]1[C@H](C)C(=O)C[C@]2(C)C[C@H](O)[C@]3(C)C(=CC(=O)[C@@H]4[C@@]5(C)CC[C@H](O)[C@](C)(CO[C@@H]6O[C@H](CO)[C@@H](O)[C@H](O)[C@H]6O)[C@@H]5CC[C@]43C)[C@H]12` was greater than 20 µM.
Regarding `C[C@H]1[C@H](C)C(=O)C[C@]2(C)C[C@H](O)[C@]3(C)C(=CC(=O)[C@@H]4[C@@]5(C)C[C@H](O[C@@H]6O[C@H](CO)[C@@H](O)[C@H](O)[C@H]6O)[C@H](O)C(C)(C)[C@@H]5CC[C@]43C)[C@H]12`, the IC50 was greater than 20 µM.
With `COc1cc(-c2cc(=O)c3c(O)cc(O)cc3o2)ccc1O` [CHRYSOERIOL], the IC50 was 14.2 µM.
For `CC1(C)C[C@H]2C3=CC(=O)[C@@H]4[C@@]5(C)CC[C@H](O)[C@](C)(CO[C@@H]6O[C@H](CO)[C@@H](O)[C@H](O)[C@H]6O)[C@@H]5CC[C@@]4(C)[C@]3(C)[C@@H](O)C[C@@]2(C)CC1=O` the value was greater than 20 µM; for `O=C1C[C@@H](c2ccc(O)cc2)Oc2cc(O[C@@H]3O[C@H](CO)[C@@H](O)[C@H](O)[C@H]3O[C@@H]3OC[C@](O)(CO)[C@H]3O)cc(O)c21`, greater than 20 µM; for `COc1cc(/C=C/C(=O)OC[C@@]2(O)CO[C@@H](O[C@H]3[C@H](Oc4cc(O)c5c(=O)cc(-c6ccc(O)c(OC)c6)oc5c4)O[C@H](CO)[C@@H](O)[C@@H]3O)[C@@H]2O)ccc1O`, greater than 20 µM.
`COc1cc(/C=C/C(=O)OC[C@@]2(O)CO[C@@H](O[C@H]3[C@H](Oc4cc(O)c5c(=O)cc(-c6ccc(O)cc6)oc5c4)O[C@H](CO)[C@@H](O)[C@@H]3O)[C@@H]2O)ccc1O`: the IC50 was greater than 20 µM.
In the case of `COc1cc(-c2cc(=O)c3c(O)cc(O[C@@H]4O[C@H](CO)[C@@H](O)[C@H](O)[C@H]4O)cc3o2)ccc1O`, the IC50 is greater than 20 µM.
As to `COc1cc(/C=C/C(=O)CC(=O)/C=C/c2ccc(O)c(OC)c2)ccc1O` [CURCUMIN], the IC50 was determined as 8.3 µM.
As to `COc1cc(/C=C/C(=O)OC[C@@]2(O)CO[C@@H](O[C@H]3[C@H](Oc4cc(O)c5c(=O)cc(-c6ccc(O)c(O)c6)oc5c4)O[C@H](CO)[C@@H](O)[C@@H]3O)[C@@H]2O)ccc1O`, the IC50 is greater than 20 µM.
